*1 amine or outer side, *2 acyl side, *3 side chain or, on linkers, in order; H or OH if unused. Where a SMILES comes first, the peptide text is derived from it. Bridges are numbered along the chain shown (N, C = ends). [ ]: non-standard residue; d: D form. The star is where a group is joined. X4 = O=C(C(=O)[*:2])[C@H](Cc1ccccc1)N[*:1]; X3 = NN[C@@H](Cc1ccc(O)cc1)C(=O)*; Dap = NC[C@H](N)C(=O)O

Test [1] deals with T1, Melanocortin receptor 4 (Mus musculus, UniProt P56450). Briefly: Inhibitory concentration towards melanocortin MC4 receptor by displacing radioligand [125I]NDP-MSH. A digest of the protocol: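 Whole HEK-293 cells stably expressing the mouse MC4 receptor, plated at 0.3 × 10⁶ cells/well the day before. Cells washed, lysed in NaOH/Triton X-100, and counted by γ-counter. IC50 by nonlinear least-squares fit; duplicate wells, at least two independent experiments, mean ± SD.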

Test [2] concerns the target T1, Melanocortin receptor 4. Briefly: Inhibitory concentration towards melanocortin MC4 receptor by displacing radioligand [125I]-hAGRP(87-132).
Test [3] concerns the target Melanocortin receptor 3 (Mus musculus, UniProt P33033). Briefly: Effective concentration against mouse Melanocortin 3 receptor. Format: functional. To be noted: for Kb: read-out: pA2 (converted). A digest of the protocol: (§1)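 HEK-293 cells stably expressing the mouse melanocortin receptor (G418 selection), transiently transfected with CRE/β-galactosidase reporter. EC50 by nonlinear least-squares fit; SEM from at least three independent experiments.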

Test [4] addresses Melanocyte-stimulating hormone receptor (Mus musculus, UniProt Q01727). The test can be described thus: Effective concentration against mouse Melanocortin 1 receptor. Format: functional. Put shortly: as §1
Test [5] deals with Melanocortin receptor 5 (Mus musculus, UniProt P41149). Briefly: Effective concentration against mouse Melanocortin 5 receptor. Format: functional. Put shortly: as §1
In test [6] the target is T1, Melanocortin receptor 4. Briefly: Effective concentration against mouse melanocortin MC4 receptor. Format: functional. A digest of the protocol: as §1

Chain of Melanocortin receptor 3 (P33033 whole entry): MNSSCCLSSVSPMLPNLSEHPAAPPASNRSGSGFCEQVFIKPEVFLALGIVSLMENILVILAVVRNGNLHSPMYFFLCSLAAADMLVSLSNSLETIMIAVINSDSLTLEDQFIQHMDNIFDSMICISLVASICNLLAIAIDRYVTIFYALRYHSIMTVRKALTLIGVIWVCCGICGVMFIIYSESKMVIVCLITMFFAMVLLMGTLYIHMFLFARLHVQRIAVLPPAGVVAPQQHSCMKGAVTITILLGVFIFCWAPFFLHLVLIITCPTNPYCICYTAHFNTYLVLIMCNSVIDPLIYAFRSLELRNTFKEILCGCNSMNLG
Chain of Melanocyte-stimulating hormone receptor (Q01727 whole entry): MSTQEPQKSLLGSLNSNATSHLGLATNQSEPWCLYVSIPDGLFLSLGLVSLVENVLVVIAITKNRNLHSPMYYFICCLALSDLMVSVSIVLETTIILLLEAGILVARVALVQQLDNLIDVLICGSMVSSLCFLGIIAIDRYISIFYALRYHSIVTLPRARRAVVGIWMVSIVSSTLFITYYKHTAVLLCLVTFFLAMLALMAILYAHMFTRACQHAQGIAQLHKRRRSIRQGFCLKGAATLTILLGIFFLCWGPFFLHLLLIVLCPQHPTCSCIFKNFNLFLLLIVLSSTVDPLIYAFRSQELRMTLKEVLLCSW
T1 sequence (P56450 whole entry): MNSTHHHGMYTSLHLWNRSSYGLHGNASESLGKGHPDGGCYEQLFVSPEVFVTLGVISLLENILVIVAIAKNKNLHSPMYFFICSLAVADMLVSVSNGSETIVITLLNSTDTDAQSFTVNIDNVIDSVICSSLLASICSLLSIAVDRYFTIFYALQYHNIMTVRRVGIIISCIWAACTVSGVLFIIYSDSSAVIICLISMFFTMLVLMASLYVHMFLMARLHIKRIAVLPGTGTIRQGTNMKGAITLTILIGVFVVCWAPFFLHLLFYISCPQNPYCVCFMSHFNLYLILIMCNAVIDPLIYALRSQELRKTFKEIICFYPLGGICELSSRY
Chain of Melanocortin receptor 5 (P41149 whole entry): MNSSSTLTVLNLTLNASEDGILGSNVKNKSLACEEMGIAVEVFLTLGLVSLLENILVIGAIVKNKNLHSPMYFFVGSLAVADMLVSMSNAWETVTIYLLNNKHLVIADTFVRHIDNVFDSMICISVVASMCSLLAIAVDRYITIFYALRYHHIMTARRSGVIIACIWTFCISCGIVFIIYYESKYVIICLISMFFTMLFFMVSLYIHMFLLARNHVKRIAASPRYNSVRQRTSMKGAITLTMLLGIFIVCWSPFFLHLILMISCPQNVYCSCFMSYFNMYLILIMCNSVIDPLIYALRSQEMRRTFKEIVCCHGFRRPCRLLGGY

By IC50 is commonly meant the concentration that inhibits the measured activity by half. A higher IC50 goes with a need for much substance. `C[C@@H]1NC(=O)[C@H](CC(N)=O)NC(=O)[C@H](Cc2ccccc2)NC(=O)[C@H](Cc2ccccc2)NC(=O)[C@H](CCCNC(=N)N)NC(=O)[C@@H](NC(=O)[C@@H](N)Cc2ccc(O)cc2)CC(=O)NC[C@@H](C(=O)N[C@@H](Cc2ccc(O)cc2)C(N)=O)NC(=O)[C@H](Cc2ccccc2)NC1=O`: the IC50 in test [1] is 4.8 µM; in test [2], 3.2 µM.

With `C[C@@H]1NC(=O)[C@@H](CC(N)=O)NC(=O)[C@H](Cc2ccccc2)NC(=O)[C@@H](Cc2ccccc2)NC(=O)[C@H](CCCN=C(N)N)NC(=O)[C@@H](NC(=O)[C@@H](N)Cc2ccc(O)cc2)CC(=O)NC[C@@H](C(=O)N[C@@H](Cc2ccc(O)cc2)C(=O)O)NC(=O)[C@@H](Cc2ccccc2)NC1=O`, in test [3], the Kb was 2 µM.

Broadly, the EC50 is the concentration that produces a half-maximal response. Read a high EC50 as weaker potency. `CSCC[C@@H]1NC(=O)[C@H](C)NC(=O)[C@H]([C@@H](C)O)NC(=O)CNC(=O)[C@H](CC(C)C)NC(=O)[C@H](CCCCN)NC(=O)[C@H](CCCN=C(N)N)NC(=O)[C@@H]2CSSSSC[C@@H]3NC(=O)[C@@H]4CCCN4C(=O)[C@H](C(C)C)NC(=O)[C@H](CCC(N)=O)NC(=O)[C@H](CCC(N)=O)NC(=O)CNC(=O)[C@H](CC(C)C)NC(=O)[C@@H]4CSSSSC[C@H](NC(=O)[C@H]([C@@H](C)O)NC(=O)[C@H](C)NC(=O)[C@H](CSSSSC[C@@H](C(=O)N[C@@H](CO)C(=O)N[C@@H](CCCN=C(N)N)C(=O)N[C@H](C(=O)O)[C@@H](C)O)NC(=O)[C@@H]5CCCN5C(=O)[C@H](CC(N)=O)NC1=O)NC(=O)[C@@H]1CCCN1C(=O)[C@H](CC(=O)O)NC(=O)[C@H](CSSSSC[C@H](N)C(=O)N[C@@H](C(C)C)C(=O)N[C@@H](CCCN=C(N)N)C(=O)N[C@@H](CC(C)C)C(=O)N[C@@H](Cc1c[nH]cn1)C(=O)N[C@@H](CCC(=O)O)C(=O)N[C@@H](CO)C(=O)N4)NC3=O)C(=O)N[C@@H](Cc1ccc(O)cc1)C(=O)N[C@H]1CSSSSC[C@H](NC(=O)[C@H](Cc3ccccc3)NC(=O)[C@H](C)NC(=O)[C@H](CC(N)=O)NC(=O)[C@H](Cc3ccccc3)NC(=O)[C@H](Cc3ccccc3)NC(=O)[C@H](CCCN=C(N)N)NC1=O)C(=O)N[C@@H](Cc1ccc(O)cc1)C(=O)N2` returned an EC50 in test [4] above 100 µM. The IC50 in test [2] turned out to be 0.00548 µM. In test [3], the Kb is 0.00126 µM.

In the case of `C[C@@H]1NC(=O)[C@H](CC(N)=O)NC(=O)[C@H](Cc2c[nH]c3ccccc23)NC(=O)[C@H](CCCNC(=N)N)NC(=O)[C@H](Cc2ccccc2)NC(=O)[C@@H](NC(=O)[C@@H](N)Cc2ccc(O)cc2)CC(=O)NC[C@@H](C(=O)N[C@@H](Cc2ccc(O)cc2)C(N)=O)NC(=O)[C@H](Cc2ccccc2)NC1=O` (H-YDFRWNAF[Dap]Y-NH2; lactam 2-9), the IC50 in test [1] amounted to 9.2 µM; in test [2], 4.1 µM. In addition, the EC50 was 19.7 µM in test [4], 3.9 µM in test [5] and 13.4 µM in test [6].

Take `C[C@@H]1NC(=O)[C@H](CC(N)=O)NC(=O)[C@H](Cc2ccccc2)NC(=O)[C@H](Cc2ccccc2)NC(=O)[C@H](CCCNC(=N)N)NC(=O)[C@H](Cc2c[nH]cn2)NC(=O)[C@@H](NC(=O)[C@@H](N)Cc2ccc(O)cc2)CC(=O)NC[C@@H](C(=O)N[C@@H](Cc2ccc(O)cc2)C(N)=O)NC(=O)[C@H](Cc2ccccc2)NC1=O` (H-YDHRFFNAF[Dap]Y-NH2; lactam 2-10): the EC50 in test [4] is 13.3 µM; in test [5], above 100 µM; in test [6] it was above 100 µM.

With `C[C@@H]1NC(=O)[C@H](CC(N)=O)NC(=O)[C@H](Cc2ccccc2)NC(=O)[C@H](CCCNC(=N)N)NC(=O)[C@H](Cc2c[nH]c3ccccc23)NC(=O)[C@@H](NC(=O)[C@@H](N)Cc2ccc(O)cc2)CC(=O)NC[C@@H](C(=O)N[C@@H](Cc2ccc(O)cc2)C(N)=O)NC(=O)[C@H](Cc2ccccc2)NC1=O` (H-YDWRFNAF[Dap]Y-NH2; lactam 2-9), the IC50 in test [1] came out at 10.3 µM; in test [2], 7.3 µM.

On to `C[C@@H]1NC(=O)[C@H](CC(N)=O)NC(=O)[C@@H](Cc2ccccc2)NC(=O)[C@H](CCCNC(=N)N)NC(=O)[C@H](Cc2c[nH]c3ccccc23)NC(=O)[C@@H](NC(=O)[C@@H](N)Cc2ccc(O)cc2)CC(=O)NC[C@@H](C(=O)N[C@@H](Cc2ccc(O)cc2)C(N)=O)NC(=O)[C@H](Cc2ccccc2)NC1=O` (H-YDWR[dF]NAF[Dap]Y-NH2; lactam 2-9), for which the values for the EC50 in test [4], in test [5] and in test [6] were 6.12 µM, 2.22 µM and 15.9 µM, respectively. Moreover, the IC50 in test [2] is above 10 µM.

In the case of `C[C@@H]1NC(=O)[C@H](CC(N)=O)NC(=O)[C@H](Cc2c[nH]c3ccccc23)NC(=O)[C@H](CCCNC(=N)N)NC(=O)[C@@H](Cc2ccccc2)NC(=O)[C@@H](NC(=O)[C@@H](N)Cc2ccc(O)cc2)CC(=O)NC[C@@H](C(=O)N[C@@H](Cc2ccc(O)cc2)C(N)=O)NC(=O)[C@H](Cc2ccccc2)NC1=O` (H-YD[dF]RWNAF[Dap]Y-NH2; lactam 2-9), the values for the IC50 in test [1] and in test [2] were 6.8 µM and 3.1 µM, respectively.

`CNC(=O)C[C@@H]1NC(=O)[C@H](C)NC(=O)[C@H](C)NC(=O)[C@H](C)NC(=O)[C@@H](NC(=O)[C@H](Cc2ccc(O)cc2)NN)CC(=O)NC[C@@H](C(=O)N[C@@H](Cc2ccc(O)cc2)C(N)=O)NC(=O)C(=O)[C@H](Cc2ccccc2)NC(=O)[C@H](C)NC1=O` (X3-DAAAD(NHMe)A[X4][Dap]Y-NH2; lactam 1-8) returned a concentration giving a half-maximal response (EC50) in test [3] above 100 µM.

(Values after ChEMBL document CHEMBL1137089, “Identification of putative agouti-related protein(87-132)-melanocortin-4 receptor interactions by homology molecular modeling and validation using chimeric peptide ligands” (J Med Chem, 2004).)
